Assay results from ChEMBL document CHEMBL1149202, “N-Aryl-gamma-lactams as integrin alphavbeta3 antagonists” (Bioorg Med Chem Lett, 2004).

How the values were obtained:
Integrin alpha-V/beta-3 = Integrin alpha-V/beta-3 (Homo sapiens, UniProt P05106+P06756); assay: Binding affinity towards vitronectin receptor (AlphaV-beta3 integrin).; assay type: protein-complex assay
Method in brief: (§1)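 Purified integrin (αvβ3; αIIbβ3) was bead-coupled overnight at 4 °C. Competitive electrochemiluminescent binding used Ru-labelled vitronectin for αvβ3 and Ru-labelled fibrinogen for αIIbβ3, in pH 7.5 Tris buffer with Ca2+, Mg2+, Mn2+, 1% BSA and 0.05% Tween-20, for 2 h at 25 °C. DMSO serial dilutions were used. Nonspecific binding was taken with excess unlabelled ligand or 5 mM EDTA. Ki came from a four-parameter fit, SD of ≥2 determinations.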

[1] = molecular target: Integrin alpha-IIb/beta-3 (Homo sapiens, UniProt P05106+P08514); assay: Affinity for alphaIIb-beta3 integrin; assay type: protein-complex assay; method in brief: as §1
Integrin alpha-IIb/beta-3, sequence (P05106 27-788 limits assumed): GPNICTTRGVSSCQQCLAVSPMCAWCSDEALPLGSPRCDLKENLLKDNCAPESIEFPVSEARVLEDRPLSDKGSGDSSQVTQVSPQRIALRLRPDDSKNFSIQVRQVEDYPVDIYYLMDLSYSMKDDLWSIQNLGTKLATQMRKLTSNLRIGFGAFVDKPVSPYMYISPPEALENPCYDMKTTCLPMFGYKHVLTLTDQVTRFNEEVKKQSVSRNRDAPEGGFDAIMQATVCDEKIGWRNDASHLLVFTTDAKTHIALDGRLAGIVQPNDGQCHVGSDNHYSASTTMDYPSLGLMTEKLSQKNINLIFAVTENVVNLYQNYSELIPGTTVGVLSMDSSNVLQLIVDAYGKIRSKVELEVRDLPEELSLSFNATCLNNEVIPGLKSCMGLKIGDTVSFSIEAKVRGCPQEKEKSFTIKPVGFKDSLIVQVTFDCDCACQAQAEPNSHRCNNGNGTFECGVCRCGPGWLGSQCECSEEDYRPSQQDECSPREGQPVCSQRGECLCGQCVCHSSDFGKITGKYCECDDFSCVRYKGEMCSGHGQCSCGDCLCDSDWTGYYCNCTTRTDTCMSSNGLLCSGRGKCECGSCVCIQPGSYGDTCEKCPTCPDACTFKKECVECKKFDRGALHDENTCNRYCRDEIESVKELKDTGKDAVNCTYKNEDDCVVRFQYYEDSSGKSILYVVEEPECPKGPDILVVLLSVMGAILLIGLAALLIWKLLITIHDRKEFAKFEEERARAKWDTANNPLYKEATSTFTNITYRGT
Integrin alpha-IIb/beta-3, sequence (P08514 32-887 limits assumed): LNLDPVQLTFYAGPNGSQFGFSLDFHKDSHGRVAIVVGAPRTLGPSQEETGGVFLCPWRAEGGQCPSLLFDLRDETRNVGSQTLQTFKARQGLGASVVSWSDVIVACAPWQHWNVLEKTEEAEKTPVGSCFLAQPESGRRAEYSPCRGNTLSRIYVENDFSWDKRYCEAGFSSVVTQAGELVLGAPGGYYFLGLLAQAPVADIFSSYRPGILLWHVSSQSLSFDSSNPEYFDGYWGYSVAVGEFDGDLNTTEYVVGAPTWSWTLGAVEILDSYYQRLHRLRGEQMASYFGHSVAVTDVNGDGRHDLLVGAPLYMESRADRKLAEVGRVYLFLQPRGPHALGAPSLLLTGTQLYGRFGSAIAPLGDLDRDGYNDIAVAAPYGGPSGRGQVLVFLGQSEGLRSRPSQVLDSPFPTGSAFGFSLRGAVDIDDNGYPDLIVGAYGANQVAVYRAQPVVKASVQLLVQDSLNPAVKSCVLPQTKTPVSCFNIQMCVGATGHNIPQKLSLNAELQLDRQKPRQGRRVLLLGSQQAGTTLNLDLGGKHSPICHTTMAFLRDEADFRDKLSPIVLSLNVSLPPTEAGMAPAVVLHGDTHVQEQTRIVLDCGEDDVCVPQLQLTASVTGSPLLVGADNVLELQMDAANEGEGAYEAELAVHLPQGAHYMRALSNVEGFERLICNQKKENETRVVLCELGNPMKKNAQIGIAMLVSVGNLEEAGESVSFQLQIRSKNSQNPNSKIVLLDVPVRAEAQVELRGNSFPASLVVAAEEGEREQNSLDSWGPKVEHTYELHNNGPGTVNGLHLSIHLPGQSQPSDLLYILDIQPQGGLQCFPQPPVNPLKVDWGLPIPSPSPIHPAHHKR
Integrin alpha-IIb/beta-3, sequence (P08514 891-1039 limits assumed): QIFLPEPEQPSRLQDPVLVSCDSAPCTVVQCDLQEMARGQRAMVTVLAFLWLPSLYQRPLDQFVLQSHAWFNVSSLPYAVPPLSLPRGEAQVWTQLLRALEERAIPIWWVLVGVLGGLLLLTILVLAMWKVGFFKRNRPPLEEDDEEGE

Integrin alpha-V/beta-3, sequence (P05106 27-788 limits assumed): as the sequence (P05106 27-788 limits assumed) above
Integrin alpha-V/beta-3, sequence (P06756 31-889 limits assumed): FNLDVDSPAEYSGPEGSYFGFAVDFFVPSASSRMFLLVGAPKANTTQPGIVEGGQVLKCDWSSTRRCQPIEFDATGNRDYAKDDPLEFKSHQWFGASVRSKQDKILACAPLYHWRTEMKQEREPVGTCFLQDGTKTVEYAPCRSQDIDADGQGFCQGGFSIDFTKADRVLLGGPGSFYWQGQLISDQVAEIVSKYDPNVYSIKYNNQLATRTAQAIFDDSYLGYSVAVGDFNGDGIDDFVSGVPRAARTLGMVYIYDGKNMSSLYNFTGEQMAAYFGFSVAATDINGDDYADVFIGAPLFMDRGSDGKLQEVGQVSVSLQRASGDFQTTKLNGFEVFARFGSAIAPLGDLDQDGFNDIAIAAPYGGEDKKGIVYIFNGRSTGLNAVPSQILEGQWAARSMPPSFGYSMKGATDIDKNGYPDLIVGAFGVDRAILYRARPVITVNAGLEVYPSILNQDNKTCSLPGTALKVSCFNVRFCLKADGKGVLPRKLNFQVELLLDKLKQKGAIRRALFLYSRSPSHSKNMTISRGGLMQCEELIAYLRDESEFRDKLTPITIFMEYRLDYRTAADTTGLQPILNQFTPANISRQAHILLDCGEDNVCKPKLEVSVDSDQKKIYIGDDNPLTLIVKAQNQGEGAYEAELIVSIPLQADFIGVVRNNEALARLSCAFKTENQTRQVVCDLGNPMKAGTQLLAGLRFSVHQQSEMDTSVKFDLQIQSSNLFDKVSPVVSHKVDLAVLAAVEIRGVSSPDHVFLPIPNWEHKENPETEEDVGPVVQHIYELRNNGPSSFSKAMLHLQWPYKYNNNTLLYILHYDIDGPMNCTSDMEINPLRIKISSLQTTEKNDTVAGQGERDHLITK
Integrin alpha-V/beta-3, sequence (P06756 891-1048 limits assumed): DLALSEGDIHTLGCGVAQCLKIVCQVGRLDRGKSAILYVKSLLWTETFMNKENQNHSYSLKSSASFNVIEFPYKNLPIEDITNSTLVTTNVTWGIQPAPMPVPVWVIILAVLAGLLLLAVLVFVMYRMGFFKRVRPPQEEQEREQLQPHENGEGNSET

Ki (Integrin alpha-V/beta-3) | Ki [1] | Structure (SMILES)
5.1 nM | – | O=C(O)CC(NC(=O)C1CC(=O)N(c2cccc(NC3=NCCN3)c2)C1)c1cccnc1 (stereo not drawn)
52.7 nM | – | NC(N)=Nc1ccc(Cl)c(N2CC(C(=O)NC(CC(=O)O)c3cccnc3)CC2=O)c1 (stereo not drawn)
2.9 nM | – | NC(N)=Nc1ccc(F)c(N2CC(C(=O)NC(CC(=O)O)c3cccnc3)CC2=O)c1 (stereo not drawn)
> 1000 nM | > 25000 nM | O=C(O)C[C@H](NC(=O)[C@H]1CC(=O)N(c2cccc(NC(=O)NCc3ccccc3)c2)C1)c1cccc(F)c1
7.3 nM | > 25000 nM | O=C(O)C[C@@H](NC(=O)[C@@H]1CC(=O)N(c2cccc(NC3=NCCCN3)c2)C1)c1ccc2c(c1)OCO2
1.4 nM | – | O=C(O)CC(NC(=O)C1CC(=O)N(c2cccc(NC3=NCCCN3)c2)C1)c1cccnc1 (stereo not drawn)
154 nM | > 25000 nM | O=C(O)C[C@@H](NC(=O)[C@@H]1CC(=O)N(c2cccc(NC(=O)NCc3ccccc3)c2)C1)c1cccc(F)c1
0.1 nM | 2100 nM | O=C(O)C[C@H](NC(=O)[C@@H]1CC(=O)N(c2cccc(NC3=NCCCN3)c2)C1)c1ccc2c(c1)OCO2
10.4 nM | – | O=C(O)CC(NC(=O)C1CC(=O)N(c2cccc(NC(=O)NCc3ccccc3)c2)C1)c1cccnc1 (stereo not drawn)
70.9 nM | – | O=C(O)CC(NC(=O)C1CC(=O)N(c2cccc(NC(=O)NCc3ccccc3)c2)C1)c1ccccc1 (stereo not drawn)
0.7 nM | – | O=C(O)CC(NC(=O)C1CC(=O)N(c2cccc(NC3=NCCCN3)c2)C1)c1ccc2c(c1)OCO2 (stereo not drawn)
> 1000 nM | > 25000 nM | O=C(O)C[C@@H](NC(=O)[C@H]1CC(=O)N(c2cccc(NC(=O)NCc3ccccc3)c2)C1)c1cccc(F)c1
11.1 nM | – | O=C(O)CC(NC(=O)C1CC(=O)N(c2cccc(NC(=O)NCc3ccccc3)c2)C1)c1cccc(F)c1 (stereo not drawn)
0.5 nM | – | O=C(O)CC(NC(=O)C1CC(=O)N(c2cc(NC3=NCCCN3)ccc2F)C1)c1ccc2c(c1)OCO2 (stereo not drawn)
2.4 nM | – | O=C(O)CC(NC(=O)C1CC(=O)N(c2cccc(NC(=O)NCc3ccccc3)c2)C1)c1ccc2c(c1)OCO2 (stereo not drawn)
16.6 nM | – | N=C(N)Nc1cccc(N2CC(C(=O)NC(CC(=O)O)c3cccnc3)CC2=O)c1 (stereo not drawn)
10 nM | > 25000 nM | O=C(O)C[C@H](NC(=O)[C@@H]1CC(=O)N(c2cccc(NC(=O)NCc3ccccc3)c2)C1)c1cccc(F)c1
